Reference: ChEMBL document CHEMBL1123757, “Selective thromboxane synthetase inhibitors and antihypertensive agents. New derivatives of 4-hydrazino-5H-pyridazino[4,5-b]indole, 4-hydrazinopyridazino[4,5-a]indole, and related compounds” (J Med Chem, 1987)

How the values were obtained:
Rattus norvegicus [1] = experiment: Antihypertensive activity in spontaneously hypertensive rats (SHR) measured by percentage fall in cardiac rhythm (CR) at 25 mg/kg administered intraperitoneally at 3 h; assay type: functional, Heart; conditions: route intraperitoneal
Outline: (§1)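 Unanesthetized Okamoto-strain SHR, male and female, 8 weeks old, 300–350 g, systolic pressure ≥190 mmHg, heart rate 400–650 beats/min; five animals per dose. Given ip at 2.5 mL/kg, dissolved or suspended in normal saline or saline with 0.2% (carboxymethyl)cellulose and 1.0% Tween 80. Tail AP and CR recorded by mechanical transduction at set times; reported as percentage fall from control.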

Homo sapiens [2] = organism: Homo sapiens; experiment: In vitro inhibition of platelet aggregation induced by ADP-II (PRP incubated for 60 minutes at 37 degree C) at 10e-5 M; assay type: functional; conditions: 1 h
Outline: (§2)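 Human venous blood anticoagulated with 3.8% sodium citrate (1:9). PRP from centrifugation at 800 rpm for 10 min at room temperature. Count adjusted with PPP to […]. Compound in saline with 10% ethylene glycol is added to PRP and incubated at 37 °C before the agonist. Agonists: ADP 2×10^-5 M, AA 0.6 mM, PGH2 2.8 μM, adrenaline 0.6 μM. Born absorbance aggregometry; n = 5.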

Rattus norvegicus [3] = experiment: Antihypertensive activity in spontaneously hypertensive rats (SHR) measured by percentage fall in arterial pressure (AP) at 25 mg/kg administered perorally at 3 h; assay type: functional, Artery; conditions: route oral
Outline: (§3)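 Oral dosing at 2.5 mL/kg to unanesthetized male and female Okamoto-strain SHR (8 weeks old, 300–350 g, systolic pressure ≥190 mmHg, heart rate 400–650 beats/min), five per dose. Vehicle was normal saline or saline with 0.2% (carboxymethyl)cellulose and 1.0% Tween 80. AP measured on the tail by mechanical transduction at set times; expressed as percentage fall from control.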

Rattus norvegicus [4] = experiment: Antihypertensive activity in spontaneously hypertensive rats (SHR) measured by percentage fall in arterial pressure (AP) at 5 mg/kg administered intraperitoneally at 5 h; assay type: functional, Artery; conditions: route intraperitoneal; outline: as §1
Rattus norvegicus [5] = experiment: Antihypertensive activity in spontaneously hypertensive rats (SHR) measured by percentage fall in arterial pressure (AP) at 1 mg/kg administered intraperitoneally at 1 h; assay type: functional, Artery; conditions: route intraperitoneal; outline: as §1
Rattus norvegicus [6] = experiment: Antihypertensive activity in spontaneously hypertensive rats (SHR) measured by percentage fall in arterial pressure (AP) at 5 mg/kg administered perorally at 1 h; assay type: functional, Artery; conditions: route oral; outline: as §3
Rattus norvegicus [7] = experiment: Antihypertensive activity in spontaneously hypertensive rats (SHR) measured by percentage fall in cardiac rhythm (CR) at 5 mg/kg administered intraperitoneally at 5 h; assay type: functional, Heart; conditions: route intraperitoneal
Outline: (§4)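 Conscious SHR (Okamoto strain), 8 weeks old, male and female, 300–350 g, systolic BP ≥190 mmHg, CR 400–650 beats/min. Given ip or po at 2.5 mL/kg in normal saline or saline with 0.2% (carboxymethyl)cellulose and 1.0% Tween 80. Tail AP and CR recorded by mechanical transduction at 1, 3, 5 and 24 h, five animals per dose. Effect expressed as % fall versus control.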

Homo sapiens [8] = organism: Homo sapiens; experiment: In vitro inhibition of platelet aggregation induced by ADP-II (PRP incubated for 5 minutes at 37 degree C) at 10e-5 M; assay type: functional; outline: as §2
Rattus norvegicus [9] = experiment: Antihypertensive activity in spontaneously hypertensive rats (SHR) measured by percentage fall in arterial pressure (AP) at 25 mg/kg administered intraperitoneally at 3 h; assay type: functional, Artery; conditions: route intraperitoneal; outline: as §1
Rattus norvegicus [10] = experiment: Antihypertensive activity in spontaneously hypertensive rats (SHR) measured by percentage fall in arterial pressure (AP) at 5 mg/kg administered perorally at 3 h; assay type: functional, Artery; conditions: route oral; outline: as §3
Rattus norvegicus [11] = experiment: Antihypertensive activity in spontaneously hypertensive rats (SHR) measured by percentage fall in arterial pressure (AP) at 1 mg/kg administered intraperitoneally at 3 h; assay type: functional, Artery; conditions: route intraperitoneal; outline: as §1
Rattus norvegicus [12] = experiment: Percent fall in systolic blood pressure, directly measured on carotid (iv on the jugular vein) of spontaneously hypertensive rats at 1 mg/kg after 45 minutes; assay type: functional, Artery
Outline: (§5)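 Anesthetized (sodium pentobarbital, 70 mg/kg) male and female Okamoto SHR, 8 weeks old, 300–350 g. Given iv into the jugular vein in normal saline. Arterial pressure and cardiac rhythm are recorded directly from the carotid by polygraph at set times after dosing. Each is expressed as percent change from the pre-dose control value.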

Rattus norvegicus [13] = experiment: Antihypertensive activity in spontaneously hypertensive rats (SHR) measured by percentage fall in cardiac rhythm (CR) at 5 mg/kg administered perorally at 1 h; assay type: functional, Heart; conditions: route oral; outline: as §4
Rattus norvegicus [14] = experiment: Antihypertensive activity in spontaneously hypertensive rats (SHR) measured by percentage fall in arterial pressure (AP) at 5 mg/kg administered intraperitoneally at 24 h; assay type: functional, Artery; conditions: route intraperitoneal; outline: as §1
Rattus norvegicus [15] = experiment: Percent fall in systolic blood pressure, directly measured on carotid (iv on the jugular vein) of spontaneously hypertensive rats at 1 mg/kg after 60 minutes; assay type: functional, Artery; outline: as §5
Rattus norvegicus [16] = experiment: Antihypertensive activity in spontaneously hypertensive rats (SHR) measured by percentage fall in cardiac rhythm (CR) at 1 mg/kg administered intraperitoneally at 1 h; assay type: functional, Heart; conditions: route intraperitoneal; outline: as §1
Rattus norvegicus [17] = experiment: Percent fall in systolic blood pressure, directly measured on carotid (iv on the jugular vein) of spontaneously hypertensive rats at 1 mg/kg after 90 minutes; assay type: functional, Artery; outline: as §5
Rattus norvegicus [18] = experiment: Percent fall in systolic blood pressure, directly measured on carotid (iv on the jugular vein) of spontaneously hypertensive rats at 1 mg/kg after 30 minutes; assay type: functional, Artery; outline: as §5
Rattus norvegicus [19] = experiment: Percent fall in systolic blood pressure, directly measured on carotid (iv on the jugular vein) of spontaneously hypertensive rats at 1 mg/kg after 5 minutes; assay type: functional, Artery; outline: as §5
Rattus norvegicus [20] = experiment: Antihypertensive activity in spontaneously hypertensive rats (SHR) measured by percentage fall in arterial pressure (AP) at 25 mg/kg administered intraperitoneally at 1 h; assay type: functional, Artery; conditions: route intraperitoneal; outline: as §1
Rattus norvegicus [21] = experiment: Antihypertensive activity in spontaneously hypertensive rats (SHR) measured by percentage fall in arterial pressure (AP) at 25 mg/kg administered intraperitoneally at 24 h; assay type: functional, Artery; conditions: route intraperitoneal; outline: as §1
Rattus norvegicus [22] = experiment: Antihypertensive activity in spontaneously hypertensive rats (SHR) measured by percentage fall in cardiac rhythm (CR) at 25 mg/kg administered intraperitoneally at 24 h; assay type: functional, Heart; conditions: route intraperitoneal; outline: as §1
Rattus norvegicus [23] = experiment: Antihypertensive activity in spontaneously hypertensive rats (SHR) measured by percentage fall in cardiac rhythm (CR) at 25 mg/kg administered perorally at 1 h; assay type: functional, Heart; conditions: route oral; outline: as §4
Rattus norvegicus [24] = experiment: Percent fall in systolic blood pressure, directly measured on carotid (iv on the jugular vein) of spontaneously hypertensive rats at 1 mg/kg after 15 minutes; assay type: functional, Artery; outline: as §5
Rattus norvegicus [25] = experiment: Antihypertensive activity in spontaneously hypertensive rats (SHR) measured by percentage fall in arterial pressure (AP) at 25 mg/kg administered perorally at 1 h; assay type: functional, Artery; conditions: route oral; outline: as §3
Rattus norvegicus [26] = experiment: Percent fall in systolic blood pressure, directly measured on carotid (iv on the jugular vein) of spontaneously hypertensive rats at 1 mg/kg after 75 minutes; assay type: functional, Artery; outline: as §5
Rattus norvegicus [27] = experiment: Antihypertensive activity in spontaneously hypertensive rats (SHR) measured by percentage fall in cardiac rhythm (CR) at 1 mg/kg administered intraperitoneally at 5 h; assay type: functional, Heart; conditions: route intraperitoneal; outline: as §1
Rattus norvegicus [28] = experiment: Antihypertensive activity in spontaneously hypertensive rats (SHR) measured by percentage fall in arterial pressure (AP) at 25 mg/kg administered intraperitoneally at 5 h; assay type: functional, Artery; conditions: route intraperitoneal; outline: as §1
Rattus norvegicus [29] = experiment: Antihypertensive activity in spontaneously hypertensive rats (SHR) measured by percentage fall in arterial pressure (AP) at 5 mg/kg administered intraperitoneally at 3 h; assay type: functional, Artery; conditions: route intraperitoneal; outline: as §1
Rattus norvegicus [30] = experiment: Percent fall in systolic blood pressure, directly measured on carotid (iv on the jugular vein) of spontaneously hypertensive rats at 1 mg/kg after 10 minutes; assay type: functional, Artery; outline: as §5
Rattus norvegicus [31] = experiment: Antihypertensive activity in spontaneously hypertensive rats (SHR) measured by percentage fall in cardiac rhythm (CR) at 1 mg/kg administered intraperitoneally at 24 h; assay type: functional, Heart; conditions: route intraperitoneal; outline: as §1
Rattus norvegicus [32] = experiment: Antihypertensive activity in spontaneously hypertensive rats (SHR) measured by percentage fall in cardiac rhythm (CR) at 25 mg/kg administered intraperitoneally at 5 h; assay type: functional, Heart; conditions: route intraperitoneal; outline: as §4
Rattus norvegicus [33] = experiment: Antihypertensive activity in spontaneously hypertensive rats (SHR) measured by percentage fall in cardiac rhythm (CR) at 1 mg/kg administered intraperitoneally at 3 h; assay type: functional, Heart; conditions: route intraperitoneal; outline: as §1
Rattus norvegicus [34] = experiment: Antihypertensive activity in spontaneously hypertensive rats (SHR) measured by percentage fall in arterial pressure (AP) at 5 mg/kg administered intraperitoneally at 1 h; assay type: functional, Artery; conditions: route intraperitoneal; outline: as §1

Compound: CCOc1ccc2[nH]c3c(NN)nncc3c2c1.Cl
- Decrease in CR (Rattus norvegicus [1]): -17%
- inhibition at 10 µM (Homo sapiens [2]): 100%
- Decrease in AP (Rattus norvegicus [3]): 5%
- Decrease in AP (Rattus norvegicus [4]): 32%
- Decrease in AP (Rattus norvegicus [5]): 29%
- Decrease in AP (Rattus norvegicus [6]): 15%
- Decrease in CR (Rattus norvegicus [7]): -7%
- inhibition at 10 µM (Homo sapiens [8]): 100%
- Decrease in AP (Rattus norvegicus [9]): 57%
- Decrease in AP (Rattus norvegicus [10]): 10%
- Decrease in AP (Rattus norvegicus [11]): 10%
- Decrease in blood pressure (Rattus norvegicus [12]): 36%
- Decrease in CR (Rattus norvegicus [13]): -11%
- Decrease in AP (Rattus norvegicus [14]): 12%
- Decrease in blood pressure (Rattus norvegicus [15]): 41%
- Decrease in CR (Rattus norvegicus [16]): 6%
- Decrease in blood pressure (Rattus norvegicus [17]): 25%
- Decrease in blood pressure (Rattus norvegicus [18]): 32%
- Decrease in blood pressure (Rattus norvegicus [19]): 16%
- Decrease in AP (Rattus norvegicus [20]): 57%
- Decrease in AP (Rattus norvegicus [21]): 34%
- Decrease in CR (Rattus norvegicus [22]): -11%
- Decrease in CR (Rattus norvegicus [23]): 11%
- Decrease in blood pressure (Rattus norvegicus [24]): 20%
- Decrease in AP (Rattus norvegicus [25]): 16%
- Decrease in blood pressure (Rattus norvegicus [26]): 32%
- Decrease in CR (Rattus norvegicus [27]): -10%
- Decrease in AP (Rattus norvegicus [28]): 51%
- Decrease in AP (Rattus norvegicus [29]): 37%
- Decrease in blood pressure (Rattus norvegicus [30]): 18%
- Decrease in CR (Rattus norvegicus [31]): 10%
- Decrease in CR (Rattus norvegicus [32]): -20%
- Decrease in CR (Rattus norvegicus [33]): -5%
- Decrease in AP (Rattus norvegicus [34]): 59%
